Data as given in ChEMBL document CHEMBL4665767, “Synthesis and biological evaluation of semi-synthetic albocycline analogs” (2020).
≈ marks a conversion by molar mass, not a printed value. Calls of active or inactive are those of the source. The calls are words filed in the database; no cut-off is given here.

What was measured:
Staphylococcus aureus [1] = experiment: Antibacterial activity against methicillin resistant Staphylococcus aureus USA300; format: functional
Outline: (§1)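 Broth microdilution MIC in Mueller Hinton broth. Stocks 12.8 mg/mL in DMSO, serially diluted twofold, 2 µL added per well (top final 256 µg/mL). Inoculum grown at 37 °C, 200 rpm to OD600 0.18, then diluted to 3x10^5 cells/mL final, checked by plate count. Incubated 16-24 h at 37 °C, technical duplicates. MIC read as lowest concentration with visible growth inhibition.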

Staphylococcus aureus [2] = experiment: Antibacterial activity against methicillin sensitive Staphylococcus aureus UAMS1; format: functional
Outline: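 Broth microdilution in Mueller Hinton broth; DMSO stocks (12.8 mg/mL) serially diluted, 2 µL added per well, giving up to 256 µg/mL. Inoculum grown at 37 °C, 200 rpm to OD600 0.18, diluted to final 3x10^5 cells/mL, count confirmed by plating. Technical duplicate; 16-24 h at 37 °C; MIC = lowest concentration with visual growth inhibition.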

Staphylococcus aureus [3] = experiment: Potency index, ratio of albocycline MIC to test compound MIC for methicillin resistant Staphylococcus aureus USA300; format: functional
Pseudomonas aeruginosa = experiment: Antibacterial activity against Pseudomonas aeruginosa; format: functional, organism-based
Outline: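 Twofold serial dilutions in 96-well microtiter plates from a 10 mg/mL DMSO starting concentration; DMSO solvent control, kanamycin positive control. Wells inoculated with 1:100 dilution of overnight cultures (P. aeruginosa strain PA10). Incubated 37 °C for 24 h; MIC scored as lowest well showing growth inhibition.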

Acinetobacter baumannii = experiment: Antibacterial activity against Acinetobacter baumannii; format: functional, organism-based
Escherichia coli = experiment: Antibacterial activity against Escherichia coli; format: functional, organism-based
Staphylococcus aureus [4] = experiment: Antibacterial activity against vancomycin-resistant Staphylococcus aureus; format: functional; outline: as §1
Staphylococcus aureus [5] = experiment: Antibacterial activity against vancomycin-intermediate Staphylococcus aureus; format: functional; outline: as §1
Staphylococcus aureus [6] = experiment: Antibacterial activity against methicillin resistant Staphylococcus aureus; format: functional; outline: as §1

| Compound | MIC (Staphylococcus aureus [1]) | MIC (Staphylococcus aureus [2]) | further results |
| --- | --- | --- | --- |
| CO[C@H]1/C=C/[C@@](C)(O)/C=C/C(=O)O[C@H](C)[C@@H](C)CC/C=C/1COP(=O)(Oc1ccccc1)Oc1ccccc1 | > 256 µg/mL | > 256 µg/mL |  |
| CO[C@H]1/C=C/[C@@](C)(OC(=O)c2ccc(F)cc2)/C=C/C(=O)O[C@H](C)[C@@H](C)CC/C=C/1C | 1 µg/mL (≈ 2.32 µM) | 1 µg/mL (≈ 2.32 µM) | Ratio (Staphylococcus aureus [3]): 2 |
| C/C1=C\CC[C@H](C)[C@@H](C)OC(=O)/C=C/[C@](C)(O)/C=C/[C@@H]1O | 4 µg/mL (≈ 13.6 µM) | 8 µg/mL (≈ 27.2 µM) |  |
| CO[C@H]1/C=C/[C@@](C)(O)C(SCCN)CC(=O)O[C@H](C)[C@@H](C)CC/C=C/1C (mixture of isomers) | 256 µg/mL | 128 µg/mL | Activity (Pseudomonas aeruginosa): inactive; Activity (Acinetobacter baumannii): inactive; Activity (Escherichia coli): inactive |
| COC/C1=C\CC[C@H](C)[C@@H](C)OC(=O)/C=C/[C@](C)(O)/C=C/[C@@H]1OC |  | 128 µg/mL (≈ 378 µM) |  |
| CO[C@H]1/C=C/[C@@](C)(O)/C=C/C(=O)O[C@H](C)[C@@H](C)CC/C=C/1C | 2 µg/mL (≈ 6.48 µM) | 2 µg/mL (≈ 6.48 µM) | MIC (Staphylococcus aureus [4]): 0.5 µg/mL (≈ 1.62 µM); MIC (Staphylococcus aureus [5]): 0.5 µg/mL (≈ 1.62 µM); MIC (Staphylococcus aureus [6]): 0.5 µg/mL (≈ 1.62 µM) |
| C#CCO[C@@]1(C)/C=C/C(=O)O[C@H](C)[C@@H](C)CC/C=C(\C)[C@@H](OC)/C=C/1 |  | > 256 µg/mL |  |
| CO[C@H]1/C=C/[C@@](C)(O)/C=C/C(=O)O[C@H](C)[C@@H](C)CC/C=C/1CO |  | 32 µg/mL (≈ 98.6 µM) |  |
| CO[C@H]1/C=C/[C@@](C)(O)/C=C/C(=O)O[C@H](C)[C@@H](C)CC/C=C/1C=O |  | 32 µg/mL (≈ 99.3 µM) |  |
